Assay results reported in ChEMBL document CHEMBL3085705, “Design, chemical synthesis of 3-(9H-fluoren-9-yl)pyrrolidine-2,5-dione derivatives and biological activity against enoyl-ACP reductase (InhA) and Mycobacterium tuberculosis” (2013).

Experiments:
Assay type in all cases: functional
[1] = system: Mycobacterium tuberculosis; experiment: Antimicrobial activity against streptomycin, isoniazid, rifampicin, ethambutol, pyrazinamide and ethionammide-resistant Mycobacterium tuberculosis clinical isolate by two-fold serial dilution method
Outline: (§1)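 Compounds dissolved in DMSO. Single colony grown in Middlebrook 7H9 with 0.05% Tween 80 and 10% OADC at 37 °C, no shaking, to ~10^8 CFU/mL (OD600 0.8–1.0). Diluted to ~10^7 CFU/mL; 1 μL streaked onto 7H11 agar (0.5% glycerol, 10% OADC) with two-fold serial compound dilutions. MIC is the lowest concentration inhibiting growth. Repeated three times.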

[2] = system: Mycobacterium tuberculosis; experiment: Antimicrobial activity against streptomycin, isoniazid, rifampicin, ethambutol, pyrazinamide, ethionammide and capreomicinl-resistant Mycobacterium tuberculosis clinical isolate by two-fold serial dilution method; outline: as §1
[3] = system: Mycobacterium tuberculosis; experiment: Antimicrobial activity against streptomycin, isoniazid, rifampicin and ethambutol-resistant Mycobacterium tuberculosis clinical isolate by two-fold serial dilution method; outline: as §1

Measured: MIC

O=C(CC(C(=O)O)C1c2ccccc2-c2ccccc21)Nc1cc(Cl)cc(Cl)c1 (stereo not drawn)
4.7 µM: all assays above
